# Assay outcomes: PubChem BioAssay, several laboratories
# SUMO1 PPI mod: modulators of SUMO1 protein-protein interactions, primary screen, biochemical, uHTS. SUMO1 binding to a labelled peptide, TR-FRET, 1 h. AID 602429, 2012. Small ubiquitin-related modifier 1 (Homo sapiens), P63165. inhibition, % at 20 µM. actives 0.33% (n = 360,000); in the data active means inhibition above about 37%
# Target sequence (P63165 whole entry, looked up): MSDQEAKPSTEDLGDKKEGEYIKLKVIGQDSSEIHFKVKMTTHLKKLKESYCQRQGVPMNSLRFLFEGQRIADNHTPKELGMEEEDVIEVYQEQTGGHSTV
# Pemphigus Ab inh: inhibitors of pemphigus antibody binding to DSG3, primary screen, biochemical, bead-based, flow cytometry, scFv-GFP. binding (percent of control), % at 10 µM. DSG3-coupled beads, scFv-anti-DSG3-GFP binding; hits give low values. Desmoglein-3 (Homo sapiens), P32926. actives 0.48% (n = 310,000). AID 588358, 2011;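 active means binding more than 3 SD below its plate's average and above zero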;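 further: hits lower antibody fragment binding to DSG3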
# MBD2 inh: inhibitors of MBD2 binding to methylated DNA, primary screen, biochemical, TR-FRET, DNA-binding domain, human. Methyl-CpG-binding domain protein 2 (Homo sapiens), Q9UBB5. MBD2 binding to methylated oligonucleotide. inhibition, % at 4.4 µM. actives 0.31% (n = 370,000). AID 686964, 2013; in the data active means inhibition above about 13%
# Target sequence (Q9UBB5 whole entry, looked up, the tested form may be a part): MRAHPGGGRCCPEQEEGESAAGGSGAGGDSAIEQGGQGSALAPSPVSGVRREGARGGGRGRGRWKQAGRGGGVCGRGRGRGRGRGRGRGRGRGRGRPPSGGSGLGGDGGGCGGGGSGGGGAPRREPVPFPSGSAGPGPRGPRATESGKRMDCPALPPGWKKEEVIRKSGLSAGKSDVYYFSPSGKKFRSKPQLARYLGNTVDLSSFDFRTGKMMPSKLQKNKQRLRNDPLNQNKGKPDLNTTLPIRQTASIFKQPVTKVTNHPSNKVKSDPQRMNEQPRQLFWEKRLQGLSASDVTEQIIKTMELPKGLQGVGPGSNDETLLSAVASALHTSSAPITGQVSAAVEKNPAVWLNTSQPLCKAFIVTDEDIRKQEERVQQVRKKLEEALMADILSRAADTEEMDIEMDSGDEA
# UHRF1 binding: UHRF1 methylated DNA binding inhibitors, primary screen, counter-screen for MBD2 inhibitor project, biochemical, TR-FRET, human UHRF1, single concentration. UHRF1 binding to methylated oligo. E3 ubiquitin-protein ligase UHRF1 (Homo sapiens), Q96T88. actives 0.75% (n = 370,000). inhibition, % at 4.4 µM. AID 687016, 2013; in the data active means inhibition above about 21%;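 further: UHRF1 SRA domain binding a hemimethylated CpG hairpin DNA probe; 0% = median of test compound wells and 100% = reference inhibitor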
# DNMT1 block: human DNMT1 methyltransferase inhibitors, primary screen, biochemical, molecular beacon, fluorescence, HinP1I cleavage, uHTS; DNA (cytosine-5)-methyltransferase 1 (Homo sapiens), P26358; inhibition (reported as % activation of signal), % at 10 µM; AID 588458, 2011; actives 0.83% (n = 360,000); in the data active means inhibition above about 50%
# HCV NS3 hel inh: inhibitors of HCV NS3 helicase, primary screen, biochemical, Cy5 molecular beacon fluorescence. Hepatitis C virus NS3 helicase. NS3 helicase DNA unwinding. inhibition, % at 10.9 µM. actives 0.56% (n = 290,000). AID 1800, 2009;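 active means inhibition above the mean of all tested compounds plus 3 SD, set per campaign, cut at about 35% in these data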;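 further: 0% = DMSO wells and 100% = thioflavine S control wells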
#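 Test system: hepatitis C virus NS3 helicase domain fragment enzyme. Also added: annealed dual-labelled DNA beacon duplex, ATP-started. Timing: 60 min unwinding reaction at 25 °C after ATP addition. Technique: Cy5 fluorescence. Measure: % inhibition of unwinding.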
# * = called active by the depositor; x = no result given. Rows were chosen to be rich in hits. Some 2.5% of all compounds tested hit in one or more screens of this group.
SMILES,SUMO1 PPI mod,Pemphigus Ab inh,MBD2 inh,UHRF1 binding,DNMT1 block,HCV NS3 hel inh
Nc1cccc2cc(S(=O)(=O)O)ccc12,25,84,6,47*,62*,x
O=C(NCCC(=O)N1CCN(c2ccccn2)CC1)c1ccc(Cl)cc1,0,x,-1,-1,4,x
Cc1cc2c(NC(=O)Nc3ccccc3)cccc2nn1,-12,111,-6,-6,-5,7
CC1(C(=O)NS(=O)(=O)c2cccc(F)c2)CCN1C(=O)Cc1ccccc1 (stereo not given),2,x,-6,1,5,x
COc1ccc(/C=C/C2=NNC(=O)CC2)cc1,-12,106,-6,1,-3,-9
Cn1c(N)c(C(=O)COC(=O)C2Cc3ccccc3CN2S(C)(=O)=O)c(=O)n(C)c1=O (stereo not given),13,76*,6,-2,-2,x
Cc1ccc(CS(=O)(=O)c2ncc(Cl)c(C(=O)Nc3nnc(C(C)C)s3)n2)cc1,-8,134,6,-2,1,-1
CCOC(=O)c1[nH]c2ccccc2c1NC(=O)c1ccc2c(c1)OCO2,-3,-8.4*,0,-1,-1,3
Cc1ccccc1C(=O)N1CCN(C(=O)C(=O)c2cccc(C(F)(F)F)c2)CC1,x,x,2,0,x,x
Cn1nc(C(C)(C)C)cc1N1C(=O)CCC1(C)C(=O)NCc1ccccc1 (stereo not given),2,x,4,1,6,x
O=C(NCc1ccco1)C1Cc2ccccc2CN1C(=O)c1ccco1 (stereo not given),3,103,-3,1,4,11
COc1ccc(S(=O)(=O)N/N=C(/C)c2ccncc2)cc1,7,106,2,27*,3,-1
CCN1CCN(CCC(=O)Nc2cccc(OC)c2)CC1,-3,x,-4,-1,-6,-4
Cc1ccc(CNC(=O)C2CCCC2)cc1,4,108,3,2,1,x
COc1ccc(NC(=O)c2ccco2)cc1NC(=O)c1ccccc1F,-2,85*,-2,-1,-2,1
CCn1cc(CN2CCCC(C(=O)c3ccc(-c4ccccc4)c(F)c3)C2)cn1 (stereo not given),4,93,0,1,-1,-56
CCCc1nnc(NC(=O)CCC(=O)NC2CCCc3ccccc32)s1 (stereo not given),-3,39*,-3,1,8,1
COCCCNC(=O)C1CCC(=O)N(c2ccc3c(c2)OCO3)C1c1ccc(OC)cc1 (stereo not given),7,143,-1,-1,1,8
Cc1[nH]c(=O)[nH]c(=O)c1S(=O)(=O)NCC12CC3CC(CC(C3)C1)C2,5,102,-5,-1,1,3
Cc1nc(C(F)(F)F)ccc1C(=O)Nc1ccc2ccccc2n1,4,101,0,0,7,-3
O=C(NCc1cccnc1)c1cccs1,1,103,8,22*,1,8
COC(=O)c1ccc2nc(-c3ccc(F)cc3)c(Cc3ccccc3)n2c1,-3,x,2,23*,4,x
CN(C(=O)COC(=O)CN1C(=O)c2cccc([N+](=O)[O-])c2C1=O)c1ccccc1,-29,77*,-7,0,1,x
CC1(C(=O)NCc2ccccc2)Cc2c(-c3ccccc3)ccnc2O1 (stereo not given),7,x,1,66*,2,x
COC(=O)C(Cc1ccccc1)NC(=O)CCNC(=O)c1ccc(Br)cc1 (stereo not given),3,142,-2,-1,-1,32
SMILES,SUMO1 PPI mod,Pemphigus Ab inh,MBD2 inh,UHRF1 binding,DNMT1 block,HCV NS3 hel inh
N#CCN(C(=O)COC(=O)CCCNC(=O)c1ccc(Cl)cc1)c1ccccc1,4,96,0,50*,0,x
CCNc1nc(NC(C)C)nc(N(C#N)C(C)C(=O)N(C)C)n1 (stereo not given),0,98,4,4,5,11
Cc1[nH]c2ccccc2c1CC#N,5,116,2,4,-3,16
C#CCOCCOCCOCCNc1nc(N2CCN(C(=O)[C@H]([C@@H](C)CC)n3cc(CCCCN)nn3)CC2)nc(N2CCN(C(=O)[C@H](CCCCN)n3cc(CCCC)nn3)CC2)n1,-24,110,4,13,2,x
Cc1ccc(C2=NN=C(NC(=O)CSc3nnc4c5ccccc5n(C)c4n3)SC2)cc1,20,92,x,x,-18,53*
COc1ccc(C2(C(=O)Nc3ccc(S(=O)(=O)Nc4nc(C)cc(C)n4)cc3)CCCC2)cc1OC,3,100,5,43*,0,6
CCOC(=O)Cc1csc(NC(=O)COc2ccccc2)n1,2,65*,2,3,-1,-4
COc1cc(NCCCCCCN)c2ncccc2c1OC,-12,66,-6,2,62*,x
Cc1nc(SCc2nc3c(C)cccc3[nH]2)c2oc3ccccc3c2n1,2,101,0,-4,-9,x
CC(=O)Nc1ccc(C=NNc2nnc(NN=Cc3ccc(NC(C)=O)cc3)c3ccccc23)cc1,40*,107,-4,-5,-31,x
COc1ccc(C(=O)Oc2ccc3c(c2)OCO3)cc1OC,1,21*,5,5,-6,9
Cc1nn(C)c(C)c1N1C(=O)c2cccc3c(N)ccc(c23)C1=O,-47,101,-73,-311,93*,-3
CC1(C)CC(=O)C=C(NC2=CC3OC(c4ccccc4)OCC3OC2=O)C1 (stereo not given),-3,94,0,22*,4,1
COc1ccc(-c2nnc(NC(=O)Cc3ccccc3)s2)c(OC)c1,-5,93,0,19,13,9
Cc1ccc(C(=O)c2coc3cc([N+](=O)[O-])c(O)c([N+](=O)[O-])c23)cc1,24,20*,-10,-3,-2,19
CC(Oc1ccccc1Cl)C(=O)Nc1ccccc1C(=O)N1CCOCC1 (stereo not given),5,103,-4,0,7,-2
COC(=O)c1sc2ccccc2c1NC(=O)c1coc2ccccc2c1=O,3,75,5,3,38,-11
